# Test results from ChEMBL document CHEMBL1759940, “Synthesis and anticonvulsant activity of 8-alkoxy-5,6-dihydro-4H-[1,2,4]triazolo[4,3-a][1]benzazepin-1-one derivatives” (Eur J Med Chem, 2011).
# The source made the active and inactive calls. No cut-off for these calls is given here.
# Columns and labels:
# [1] = Neurotoxicity against Swiss mouse after 4 hrs by rotarod ataxia test; assay type: toxicity, organism-based; conditions: in vivo
# Procedure, shortened: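 Neurologic deficit was scored in Swiss mice (18-22 g) by rotarod ataxia test after i.p. dosing in DMSO (phase I: 30, 100, 300 mg/kg, assessed at 30 min and 4 h). For TD50, groups of 10 mice received a range of doses giving at least three points within 10-90% minimal neurotoxicity, calculated by trimmed Spearman-Karber with 95% confidence intervals.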
# Mus musculus [2] = assay: Anticonvulsant activity in ip dosed Swiss mouse assessed as protection against maximal electroshock-induced seizures after 30 mins; assay type: functional; conditions: 0.5 h
# Procedure, shortened: (§1)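 Phase II quantification in Swiss mice (18-22 g), with compounds dissolved in DMSO and given i.p. Groups of 10 mice received a range of doses until at least three points fell within 10-90% protection against MES-induced seizures. ED50 and 95% confidence intervals were derived by the trimmed Spearman-Karber method.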
# Mus musculus [3] = assay: Protective index, ratio of TD50 for Swiss mouse to ED50 for Swiss mouse by subcutaneous pentylenetetrazol-induced seizure test; assay type: functional
# Mus musculus [4] = assay: Anticonvulsant activity in ip dosed Swiss mouse assessed as protection against maximal electroshock-induced seizures administered 30 mins before electroshock challenge measured after 30 mins; assay type: functional; procedure, shortened: as §1
# Mus musculus [5] = assay: Anticonvulsant activity in Swiss mouse assessed as protection against subcutaneous pentylenetetrazol-induced seizures at 100 mg/kg, ip after 30 mins; assay type: functional, organism-based; set-up: dose 100 mg/kg
# Procedure, shortened: (§2)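 Swiss mice (18-22 g) were dosed i.p. in DMSO at 30, 100 or 300 mg/kg. Pentylenetetrazol (85 mg/kg) was then injected s.c. Protection meant no clonic spasms lasting at least 5 s over a 30 min period after test compound administration.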
# Mus musculus [6] = assay: Anticonvulsant activity in Swiss mouse assessed as protection against maximal electroshock-induced seizures at 30 mg/kg, ip administered 30 mins before electroshock challenge measured after 30 mins; assay type: functional, organism-based; set-up: dose 30 mg/kg
# Procedure, shortened: (§3)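 Swiss mice (18-22 g) given the test compound i.p. in DMSO at 30, 100 or 300 mg/kg for phase I screening. Maximal electroshock was applied 30 min after dosing, and protection against the MES-induced seizure was scored.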
# Mus musculus [7] = species: Mus musculus; assay: Protective index, ratio of TD50 for Swiss mouse to ED50 for Swiss mouse by maximal electroshock-induced seizures test; assay type: functional
# Mus musculus [8] = assay: Anticonvulsant activity in Swiss mouse assessed as protection against maximal induced seizures at 300 mg/kg, ip administered 30 mins before electroshock challenge measured after 30 mins; assay type: functional, organism-based; set-up: dose 300 mg/kg; procedure, shortened: as §3
# Mus musculus [9] = assay: Anticonvulsant activity in Swiss mouse assessed as protection against subcutaneous pentylenetetrazol-induced seizures at 30 mg/kg, ip after 30 mins; assay type: functional, organism-based; set-up: dose 30 mg/kg; procedure, shortened: as §2
# Mus musculus [10] = assay: Anticonvulsant activity in Swiss mouse assessed as protection against subcutaneous pentylenetetrazol-induced seizures at 300 mg/kg, ip after 30 mins; assay type: functional, organism-based; set-up: dose 300 mg/kg; procedure, shortened: as §2
# Mus musculus [11] = assay: Anticonvulsant activity in Swiss mouse assessed as protection against maximal electroshock-induced seizures at 100 mg/kg, ip administered 30 mins before electroshock challenge measured after 30 mins; assay type: functional, organism-based; set-up: dose 100 mg/kg; procedure, shortened: as §3
SMILES,TD50 at 4 h [1] [mg/kg],ED50 (Mus musculus [2]) [mg/kg],PI (Mus musculus [3]),ED50 (Mus musculus [4]) [mg/kg],Activity (Mus musculus [5]),Activity (Mus musculus [6]),PI (Mus musculus [7]),Activity (Mus musculus [8]),Activity (Mus musculus [9]),Activity (Mus musculus [10]),Activity (Mus musculus [11])
CCCCCCOc1ccc2c(c1)CCCc1n[nH]c(=O)n1-2,> 1120,17.9,>24,17.9,Active,Active,>62.4,,,,
COc1ccc2c(c1)CCCc1n[nH]c(=O)n1-2,,,,,inactive,,,Active,inactive,inactive,
O=c1[nH]nc2n1-c1ccc(OCc3ccc(Br)cc3)cc1CCC2,> 931,,,55.8,,,>16.7,,,,Active
O=c1[nH]nc2n1-c1ccc(OCc3ccc(Cl)cc3)cc1CCC2,> 931,,,40.1,,,>23.2,,,inactive,Active
O=c1[nH]nc2n1-c1ccc(OCc3ccccc3)cc1CCC2,> 931,,,30.5,,,>30.5,,,,Active
CCCCOc1ccc2c(c1)CCCc1n[nH]c(=O)n1-2,> 1120,37.3,>17,37.3,Active,,>29.9,,,,Active
O=c1[nH]nc2n1-c1ccc(OCc3cccc(Cl)c3)cc1CCC2,> 931,,,26.4,,,>35.3,,,,
O=c1[nH]nc2n1-c1ccc(OCc3ccccc3Cl)cc1CCC2,> 931,,,32.9,inactive,,>28.3,,,,Active
CCCOc1ccc2c(c1)CCCc1n[nH]c(=O)n1-2,> 931,,,75.5,,,>12.3,,inactive,,
Cc1ccc(COc2ccc3c(c2)CCCc2n[nH]c(=O)n2-3)cc1,> 931,,,50,inactive,,>18.6,,inactive,,
CCCCCOc1ccc2c(c1)CCCc1n[nH]c(=O)n1-2,> 1120,24.6,>29.4,24.6,Active,Active,>45.4,,,,
CCCCCCCCOc1ccc2c(c1)CCCc1n[nH]c(=O)n1-2,> 1120,20.7,>22.2,20.7,Active,,>54,,,,
O=c1[nH]nc2n1-c1ccc(OCc3ccc(F)cc3)cc1CCC2,> 931,,,22.8,,,>40.8,,inactive,,
NC(=O)N1c2ccccc2C=Cc2ccccc21 [CARBAMAZEPINE],74.4,9.2,<0.74,9.2,,,,,,,
CCCCCCCOc1ccc2c(c1)CCCc1n[nH]c(=O)n1-2,> 1120,17.6,>25.9,17.6,Active,Active,>63.4,,,,
O=c1[nH]nc2n1-c1ccc(OCc3cccc(F)c3)cc1CCC2,> 931,,,17.6,inactive,Active,>52.9,,inactive,,
O=c1[nH]nc2n1-c1ccc(OCc3ccccc3F)cc1CCC2,> 931,,,18.4,,Active,>50.6,,inactive,inactive,
